# TWEAK-Fn14 inh = blocks TWEAK-Fn14 interaction in a reporter cell assay; TWEAK-stimulated Fn14 reporter cells, luciferase luminescence, 8 h; AID 1159606; inhibition, % at 10 µM; hit rate 2% among 360,000; in the data active = inhibition above about 50%
# LGR2 inh = Drosophila LGR2 receptor signaling inhibition; HEK293 LGR2, CRE-luciferase, bursicon-stimulated, 4 h; inhibition, % at 9.99 µM; hit rate 0.35% among 380,000; AID 720647;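 active = drop in luminescence signal, shown as inhibition above about 50% in the replicate tests, limit read from the data, passing the limit was not always enough; inconclusive = probably only some replicates passing the limit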;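 also: agonist challenge used bursicon conditioned medium at about half maximal strength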
# XiGFP reactiv = reactivates the inactive X chromosome in mouse fibroblasts; hit rate 0.055% among 360,000; XiGFP mouse fibroblasts, % GFP-positive cells imaging, 3 d; cells co-treated with 5-aza-dC sensitizer; scaled so ellipticine positive control = 100%; activation, % at 7.58 µM;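 active = mean normalized replicate activation at least 10% and every replicate at or above 10%; inconclusive = only one of the two criteria met; inactive = mean below 10% and not all replicates reach 10%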;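 also: 0% = median of on-plate neutral control wells and 100% = ellipticine 6 µM median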
#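 material = 68-5-11 XiGFP fibroblast line | medium = DMEM plus 5-aza-dC sensitizer | schedule = 3 days compound exposure | benchmarks = positive control ellipticine, 6 µM final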
# CaV13 ICDI inh = Disruptors of the CACNA1D IQ motif to Ca2+-dependent inactivation inhibitor domain association, primary screening, Förster resonance energy transfer in intact living … | HEK cells, CFP/YFP FRET ICDI-IQ, plate reader, 10 min; percent FRET-ratio fall versus neutral wells | AID 743397 | hit rate 0.098% among 340,000 | inhibition, % at 12.3 µM;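 active = mean replicate inhibition of at least 30% and at least 1% of replicates passing that level; inconclusive = only one of the two criteria is met; inactive = neither criterion is met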;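 also: 0% = median of the neutral control wells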
# TROY signal inh = blocks TROY-dependent signaling in reporter cells. Q293 LMP1-TROYcd NF-kB luciferase reporter, 4 h. inhibition, % at 10 µM. hit rate 0.98% among 360,000;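 active = compounds whose plate-normalised and pattern-corrected inhibition of the luciferase reporter signal at the single screening dose is 50% or more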
# Numbers without * were called inactive; ? = inconclusive; / = no result given. Sampled rows, rich in hits. Any-hit rate of the full collection: about 2%.
SMILES,TWEAK-Fn14 inh,LGR2 inh,XiGFP reactiv,CaV13 ICDI inh,TROY signal inh
N/C(=N\OC(=O)/C=C/c1ccccc1)c1cccnc1,-33,-28,0,-14,-71
COc1cc(/C=C2\SC(=O)N(CCN)C2=O)ccc1OS(=O)(=O)c1cc(C)ccc1C,-28,82*,0,-2,-11
COCC(=O)Nc1ccc2c(c1)C(=O)N(C)[C@H]1CC[C@@H](CC(=O)NCC3CCCCC3)O[C@H]1CO2,/,-10,0,/,/
CO[C@@H](CN(C)C(=O)Nc1ccc(Cl)cc1)[C@@H](C)CN(Cc1ccccc1Cl)[C@@H](C)CO,/,0,0,/,/
O=C(Nc1ccccc1C(=O)Nc1nnc(C(F)(F)F)s1)c1ccccc1Cl,62*,25,0,-6,66*
Cc1ccc(Nc2nc(-c3c(C)nc4ncccn34)cs2)cc1,11,/,/,-10,1
COc1ccc(C(=O)c2sc(Nc3ccccc3)nc2N)cc1OC,54*,19,0,-16,30
Cc1ccc(NC(=O)Cc2cc(C(=O)O)c3ccccc3n2)c(C)c1,52*,19,0,1,43
Cc1cc(C(F)(F)F)n2ncc(-c3ccc(F)cc3)c2n1,-15,-5,/,/,-15
O=C(Nc1ccc(Cl)c(C(F)(F)F)c1)NC1CC2CCCC(C1)N2Cc1ccccc1 (configuration not stated),/,82*,0,-5,/
CN1c2ccc(C#Cc3cccnc3)cc2[C@H]2[C@H](CCN2S(=O)(=O)c2cccc(F)c2)[C@H]1CO,/,6,0,/,/
Cc1cc2[nH]c3ccccc3c2c(C)n1,31,-7,0,/,13
O=C(O)c1cccc(-n2cccc2/C=C2/NC(=O)N(c3ccc(Cl)cc3)C2=O)c1,46,-10,0,-4,-39
O=C(NCC1CC1)[C@H]1[C@H](CO)[C@H]2Cn3c(cccc3=O)[C@@H]1N2C(=O)c1cccnc1,/,-1,0,/,/
CCOC(=O)c1c(-c2ccccc2)nnn1-c1nc(OCC)nc(N2CCCCC2)n1,53*,/,/,-6,10
O=C(N[C@H]1CC[C@H](CCNC(=O)C2CCC2)O[C@H]1CO)c1ccncc1,/,11,0,/,/
O=C(COC(=O)c1ccccc1-n1cnnn1)c1ccc(Br)cc1,72*,8,0,-5,62*
O=C(Nc1ccc(Br)cc1)c1ccc(F)c(S(=O)(=O)NCc2cccs2)c1,58*,20,0,-5,41
C[C@@H]1CN([C@H](C)CO)S(=O)(=O)c2ccc(/C=C/c3ccccc3)cc2O[C@H]1CN(C)C,/,13,0,/,/
C=C1CC(COc2ccc3c(C)c(Cl)c(=O)oc3c2)(c2ccccc2)OC1=O (configuration not stated),83*,49*,0,-7,76*
O=C(Nc1ccccc1)Nc1cc(Cl)cc(Cl)c1,41,/,/,-5,51*
CCC(=O)Nc1ccc2c(c1)C(=O)N(C)[C@@H]1CC[C@H](CC(=O)NCCCN(C)C)O[C@H]1CO2,/,-8,0,/,/
COC(=O)c1ccc(CSc2nnc(NC(=O)C3CC(=O)N(c4ccc5c(c4)OCCO5)C3)s2)cc1 (configuration not stated),54*,-3,0,-2,44
CCCC(NCC(O)COc1ccc(-c2ccccc2)cc1)c1ccccc1 (configuration not stated),-9,75*,0,-3,22
COc1ccc(CCNC(=O)CSc2cn(Cc3ccccc3)c3ccccc23)cc1OC,6,-4,0,-6,17
SMILES,TWEAK-Fn14 inh,LGR2 inh,XiGFP reactiv,CaV13 ICDI inh,TROY signal inh
CCOC(=O)CN(C(=O)CSc1nnc(-c2ccncc2)n1CCCOC)c1ccccc1,-10,/,/,-6,58*
Oc1ccccc1OCc1nc2ccccc2s1,-17,/,/,-5,-59
c1ccc(CNc2nc(NCc3cccs3)nc3ccsc23)cc1,8,57*,0,-15,61*
O=C(O)c1cccc(NC(=S)N/N=C/c2cccc(O)c2)c1,2,63*,0,-18,-24
COc1ccc(C(=O)O/N=C(\N)c2ccc(OC)c(OC)c2)c(OC)c1,-6,/,/,/,-41
CN(c1ccccc1)S(=O)(=O)c1ccc(NC(=O)c2ccc(-c3ccccc3)cc2)cc1,54*,19,/,-8,36
COc1cc(NC(=S)Nc2ccc3c(c2)OCCO3)cc(OC)c1OC,36,-90,0,-5,57*
CCOc1cc(/C=N/Nc2cccc(C(=O)O)c2)ccc1OC(=O)c1ccccc1,8,64*,0,-4,-49
O=C(NCC1CC1)[C@@H]1[C@@H](CO)[C@@H]2Cn3c(ccc(-c4cccc(F)c4)c3=O)[C@@H]2N1CC1CCOCC1,/,4,0,/,/
Cc1cccc(CCNc2nc3ccc(C)cc3n3cnnc23)c1,74*,-59,0,-3,73*
CO[C@@H]1CN(C)C(=O)c2ccc(NS(C)(=O)=O)cc2OC[C@H](C)N(Cc2cccnc2)C[C@@H]1C,/,6,0,/,/
N=c1c2c(ncn1Cc1ccco1)Oc1c(ccc3ccccc13)C2c1ccccc1 (configuration not stated),56*,10,0,-4,12
Clc1ccccc1OCCn1nnc2ccccc21,95*,-29,0,-4,-16
C[C@H]1CCCCO[C@H](CN(C)S(=O)(=O)c2ccc(Cl)cc2)[C@@H](C)CN([C@@H](C)CO)C(=O)c2cc(NC(=O)Nc3cccc4ccccc34)ccc2O1,/,-6,0,/,/
CCCN(C)C[C@H]1Oc2cc(C3=CCCC3)ccc2S(=O)(=O)N([C@@H](C)CO)C[C@@H]1C,/,1,0,/,/
C=CCc1cccc(/C=N/NC(=O)CNc2ccccc2OC)c1O,13,4,0,-6,30
COc1ccc(-n2cnc3cc(NCc4ccccn4)ccc32)cc1,4,-37,/,-8,16
CCCc1ccc(OC(=O)c2ccc(O)cc2Cl)cc1,40,-49,0,-5,58*
Oc1ccc(-c2cnc3c(Nc4cccc(OC(F)(F)C(F)F)c4)nccn23)cc1,31,-13,0,-5,-5
Cc1ccc2c(c1)-c1c(cnn1CC(=O)Nc1ccccc1N1CCN(C)CC1)CO2,-10,3,0,46*,-11
CCCNC(=O)N1C[C@@H](O)COC[C@@H]2O[C@H](CC(=O)N3CCC(Cc4ccccc4)CC3)CC[C@H]21,/,2,0,/,/
O=C(NNc1nc2ccccc2s1)Nc1ccc(Cl)c(Cl)c1,52*,18,0,-3,82*
C[C@H]1CCCCO[C@@H](CN(C)Cc2ccc(C(=O)O)cc2)[C@@H](C)CN([C@@H](C)CO)C(=O)c2cc(NC(=O)Nc3ccc(C(F)(F)F)cc3)ccc2O1,/,3,0,/,/
CO[C@@H]1CN(C)C(=O)c2cc(NC(=O)c3ccccc3F)ccc2OC[C@@H](C)N(CC2CC2)C[C@@H]1C,/,12,0,/,/
CSc1ccc(/C=N/NC(=O)c2ccc(C)c(C)c2)cc1,-7,-34,0,-4,-64

# Compound activity (PubChem BioAssay)
